Legend:
Rattus norvegicus [1] = assay: Distribution of radioactivity of radiolabeled compound in blood of female rats 5 minutes after intravenous administration; format: ADME, organism-based; settings: in vivo
Rattus norvegicus [2] = assay: Distribution of radioactivity of radiolabeled compound in heart of female rats 30 minutes after intravenous administration; format: ADME, organism-based; settings: in vivo, 0.5 h
Rattus norvegicus [3] = assay: Distribution of radioactivity of radiolabeled compound in blood of female rats 30 minutes after intravenous administration; format: ADME, organism-based; settings: in vivo, 0.5 h
Rattus norvegicus [4] = assay: Distribution of radioactivity of radiolabeled compound in heart of female rats 5 minutes after intravenous administration; format: ADME, organism-based; settings: in vivo
Rattus norvegicus [5] = assay: Distribution of radioactivity of radiolabeled compound in kidney of female rats 30 minutes after intravenous administration; format: ADME, organism-based; settings: in vivo, 0.5 h
Rattus norvegicus [6] = assay: Distribution of radioactivity of radiolabeled compound in kidney of female rats 5 minutes after intravenous administration; format: ADME, organism-based; settings: in vivo
Rattus norvegicus [7] = assay: Distribution of radioactivity of radiolabeled compound in liver of female rats 30 minutes after intravenous administration; format: ADME, organism-based; settings: in vivo, 0.5 h
Rattus norvegicus [8] = assay: Distribution of radioactivity of radiolabeled compound in liver of female rats 5 minutes after intravenous administration; format: ADME, organism-based; settings: in vivo
Rattus norvegicus [9] = assay: Distribution of radioactivity of radiolabeled compound in lung of female rats 30 minutes after intravenous administration; format: ADME, organism-based; settings: in vivo, 0.5 h
Rattus norvegicus [10] = assay: Distribution of radioactivity of radiolabeled compound in lung of female rats 5 minutes after intravenous administration; format: ADME, organism-based; settings: in vivo
Rattus norvegicus [11] = assay: Polyacrylamide Gel Electrophoresis (PAGE) analysis of rat plasma after intravenous administration of radiolabeled compound in high density lipoprotein; format: functional, organism-based
Outline: (§1)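 ¹²⁵I-labeled compound, radioiodinated by exchange in a pivalic acid melt, solubilized in normal saline with Tween 20 and given iv to adult female Sprague–Dawley rats (200–250 g), 5–30 μCi/animal, 3–4 rats per time point. Plasma was run on polyacrylamide gels. Gels were sectioned and gamma counted. Radioactivity per band (stacking gel, LDL, HDL, albumin, below albumin) is given as % of total applied; mean ± SEM, n = 3-5.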

Rattus norvegicus [12] = assay: Polyacrylamide Gel Electrophoresis (PAGE) analysis of rat plasma 30 min after intravenous administration of radiolabeled compound ( below albumin ); format: functional, organism-based
Outline: (§2)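 Gels were sectioned and counted in a γ counter. Radioactivity in each band (stacking gel, LDL, HDL, albumin, below albumin) is expressed as a percentage of the total radioactivity applied to the gel, ± SEM, n = 3-5.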

Rattus norvegicus [13] = assay: Polyacrylamide Gel Electrophoresis (PAGE) analysis of rat plasma 5 minutes after intravenous administration of radiolabeled compound in albumin; format: functional, organism-based; outline: as §1
Rattus norvegicus [14] = assay: Polyacrylamide Gel Electrophoresis (PAGE) analysis of rat plasma 5 minutes after intravenous administration of radiolabeled compound in high density lipoprotein; format: functional, organism-based; outline: as §1
Rattus norvegicus [15] = assay: Polyacrylamide Gel Electrophoresis (PAGE) analysis of rat plasma 5 minutes after intravenous administration of radiolabeled compound in low-density lipoprotein; format: functional, organism-based; outline: as §1
Rattus norvegicus [16] = assay: Polyacrylamide Gel Electrophoresis (PAGE) analysis of rat plasma 5 minutes after intravenous administration of radiolabeled compound in stacking gel; format: functional, organism-based; outline: as §1
Rattus norvegicus [17] = assay: Polyacrylamide Gel Electrophoresis (PAGE) analysis of rat plasma 5 min after intravenous administration of radiolabeled compound in albumin; format: functional, organism-based; outline: as §2
Rattus norvegicus [18] = assay: Polyacrylamide Gel Electrophoresis (PAGE) analysis of rat plasma after intravenous administration of radiolabeled compound at concentration of low-density lipoprotein; format: functional, organism-based; outline: as §1
Rattus norvegicus [19] = assay: Polyacrylamide Gel Electrophoresis (PAGE) analysis of rat plasma after intravenous administration of radiolabeled compound concentration of stacking gel; format: functional, organism-based; outline: as §1
Rattus norvegicus [20] = assay: Polyacrylamide Gel Electrophoresis (PAGE) analysis of rat plasma 30 min after intravenous administration of radiolabeled compound in albumin; format: functional, organism-based; outline: as §2
Rattus norvegicus [21] = assay: Polyacrylamide Gel Electrophoresis (PAGE) analysis of rat plasma 30 min after intravenous administration of radiolabeled compound ( below albumin); format: functional, organism-based; outline: as §2
Rattus norvegicus [22] = assay: Polyacrylamide Gel Electrophoresis (PAGE) analysis of rat plasma 30 min after intravenous administration of radiolabeled compound in low density lipoprotein; format: functional, organism-based; outline: as §2
Rattus norvegicus [23] = assay: Polyacrylamide Gel Electrophoresis (PAGE) analysis of rat plasma 5 minutes after intravenous administration of radiolabeled compound (below albumin ); format: functional, organism-based; outline: as §1
Rattus norvegicus [24] = assay: Polyacrylamide Gel Electrophoresis (PAGE) analysis of rat plasma 5 minutes after intravenous administration of radiolabeled compound at in high density lipoprotein; format: functional, organism-based; outline: as §1
Rattus norvegicus [25] = assay: Polyacrylamide Gel Electrophoresis (PAGE) analysis of rat plasma 5 minutes after intravenous administration of radiolabeled in stacking gel; format: functional, organism-based; outline: as §1
Rattus norvegicus [26] = assay: Polyacrylamide Gel Electrophoresis (PAGE) analysis of rat plasma 30 min after intravenous administration of radiolabeled compound at in high density; format: functional, organism-based; outline: as §2
Rattus norvegicus [27] = assay: Polyacrylamide Gel Electrophoresis (PAGE) analysis of rat plasma 5 min after intravenous administration of radiolabeled compound concentration of albumin; format: functional, organism-based; outline: as §2
Rattus norvegicus [28] = assay: Percentage […]/CH3OH extract of the radiolabeled compound in rat liver 30 minutes after iv administration; format: functional
Outline: (§3)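 Liver and plasma were taken at 5 or 30 min. Plasma was extracted by a modified Folch procedure, and liver was homogenized and extracted. Extracts were run on TLC in hexane/ethyl acetate (5:2) for esters or THF/hexane (1:1) for acids, with unlabeled compound as reference. Plates were cut into 1-cm strips and counted. Values are percent ± SEM, n = 3-5.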

Rattus norvegicus [29] = assay: Percentage […]/CH3OH extract of the radiolabeled compound in rat liver 5 minutes after iv administration; format: functional; outline: as §3
Rattus norvegicus [30] = assay: Percentage […]/CH3OH extract of the radiolabeled compound in rat plasma 30 minutes after iv administration; format: functional; outline: as §3
Rattus norvegicus [31] = assay: Percentage […]/CH3OH extract of the radiolabeled compound in rat plasma 5 minutes after iv administration; format: functional; outline: as §3
Rattus norvegicus [32] = assay: Polyacrylamide Gel Electrophoresis (PAGE) analysis of rat plasma 30 minutes after intravenous administration of radiolabeled compound concentration of stacking gel; format: functional, organism-based; outline: as §2
Rattus norvegicus [33] = assay: Polyacrylamide Gel Electrophoresis (PAGE) analysis of rat plasma 30 min after intravenous administration of radiolabeled compound in low-density lipoprotein; format: functional, organism-based; outline: as §2
Rattus norvegicus [34] = assay: Polyacrylamide Gel Electrophoresis (PAGE) analysis of rat plasma 5 minutes after intravenous administration of radiolabeled compound (below albumin); format: functional, organism-based; outline: as §1
Rattus norvegicus [35] = assay: Polyacrylamide Gel Electrophoresis (PAGE) analysis of rat plasma 5 min after intravenous administration of radiolabeled compound in low-density lipoprotein; format: functional, organism-based; outline: as §1
Rattus norvegicus [36] = assay: Polyacrylamide Gel Electrophoresis (PAGE) analysis of rat plasma 30 min after intravenous administration of radiolabeled compound at concentration of high density; format: functional, organism-based; outline: as §2

Row | SMILES | Dose (Rattus norvegicus [1]) [%] | Dose (Rattus norvegicus [2]) [%] | Dose (Rattus norvegicus [3]) [%] | Dose (Rattus norvegicus [4]) [%] | Dose (Rattus norvegicus [5]) [%] | Dose (Rattus norvegicus [6]) [%] | Dose (Rattus norvegicus [7]) [%] | Dose (Rattus norvegicus [8]) [%] | Dose (Rattus norvegicus [9]) [%] | Dose (Rattus norvegicus [10]) [%] | Concentration (Rattus norvegicus [14]) | Concentration (Rattus norvegicus [15]) [%] | Concentration (Rattus norvegicus [16]) [%] | Concentration (Rattus norvegicus [17]) | Concentration (Rattus norvegicus [20]) | Concentration (Rattus norvegicus [23]) | also measured
1 | CCC(Cc1c(I)cc(I)c(N)c1I)C(=O)O (centres undefined) [IOPANOIC ACID] | 2.19 | 0.46 | 1.21 | 0.74 | 0.52 | 0.71 | 1.46 | 1.64 | 0.61 | 0.81 | 19.8 | 0.5 | 0.6 | 77.5 | 78.4 |  | Concentration (Rattus norvegicus [11]): 8.7%; Concentration (Rattus norvegicus [12]): 6.7%; Concentration (Rattus norvegicus [13]): 77.5; Concentration (Rattus norvegicus [18]): 2.2; Concentration (Rattus norvegicus [19]): 3.9
2 | Nc1c(I)cc(I)c(CC(=O)O)c1I | 5.44 | 0.72 | 2.41 | 1.09 | 5.82 | 4.62 | 0.5 | 0.87 | 1.07 | 1.49 |  | 1 | 1.7 |  | 83.6 | 5.5 | Concentration (Rattus norvegicus [21]): 7; Concentration (Rattus norvegicus [22]): 0.4; Concentration (Rattus norvegicus [24]): 15.8%; Concentration (Rattus norvegicus [25]): 1.7%; Concentration (Rattus norvegicus [26]): 7.3%; Concentration (Rattus norvegicus [27]): 76
3 | CCCCCCCCCCCCCCCC(=O)OCC(COC(=O)CCCCCCCCCCCCCCC)OC(=O)C(CC)Cc1c(I)cc(I)c(N)c1I (centres undefined) | 6.04 | 1.92 | 3.73 | 0.6 | 0.65 | 0.65 | 4.6 | 2.16 | 0.97 | 1.15 | 52.6 |  | 4.6 | 4.4 | 5.4 | 3 | Activity (Rattus norvegicus [28]): 79.7%; Activity (Rattus norvegicus [29]): 84.4%; Activity (Rattus norvegicus [30]): 92.2%; Activity (Rattus norvegicus [31]): 85.7%; Concentration (Rattus norvegicus [32]): 7.1; Concentration (Rattus norvegicus [33]): 27.5; Concentration (Rattus norvegicus [34]): 3; Concentration (Rattus norvegicus [35]): 35.1; Concentration (Rattus norvegicus [36]): 54.1
